In ChEMBL document CHEMBL1152968, “Phenylethanoid and lignan glycosides from polar extracts of Lantana, a genus of verbenaceous plants widely used in traditional herbal therapies” (J Nat Prod, 2009):
Activity calls are given as the source filed them.

What was measured:
Format in all cases: functional, cell-based
Jurkat = assay: Cytotoxicity against human Jurkat cells at 10 uM after 48 hrs by fluorescent microplate assay
In short: (§1)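 Cells were seeded in 96-well plates in RPMI 1640 with 10% fetal calf serum and 10 units/mL penicillin-streptomycin. They were then cultured 24 h at 37 °C in humidified 5% CO2 before treatment. Compounds were added dissolved in DMSO, and the read-out was cell viability.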

CCRF-CEM = assay: Cytotoxicity against human CEM cells at 10 uM after 48 hrs by fluorescent microplate assay; in short: as §1
K562 = assay: Cytotoxicity against human K562 cells at 10 uM after 48 hrs by fluorescent microplate assay; in short: as §1
KG-1 = assay: Cytotoxicity against human KG1 cells at 10 uM after 48 hrs by fluorescent microplate assay; in short: as §1
NCI-H929 = assay: Cytotoxicity against human NCI-H929 cells at 10 uM after 48 hrs by fluorescent microplate assay; in short: as §1
HL-60 = assay: Cytotoxicity against human HL60 cells at 10 uM after 48 hrs by fluorescent microplate assay; in short: as §1
U-266 = assay: Cytotoxicity against human U266 cells at 10 uM after 48 hrs by fluorescent microplate assay; in short: as §1
U-937 = assay: Cytotoxicity against human U937 cells at 10 uM after 48 hrs by fluorescent microplate assay; in short: as §1

Measured: Activity

O=C(/C=C/c1ccc(O)c(O)c1)O[C@H]1[C@H](O[C@@H]2OC[C@](O)(CO)[C@H]2O)[C@@H](O)[C@H](OCCc2ccc(O)c(O)c2)O[C@@H]1CO[C@@H]1OC[C@H](O[C@@H]2OC[C@](O)(CO)[C@H]2O)[C@H](O)[C@H]1O
inactive: all assays above

COc1cc([C@H]2Oc3c(OC)cc([C@H](O)[C@H](O)CO[C@@H]4O[C@H](CO)[C@@H](O)[C@H](O)[C@H]4O)cc3[C@@H]2CO)ccc1O
inactive: all assays above
